Compounds with a hit are over-represented: about 1.7% of the library has one in this group of screens.
PGC1a acetyl inh: lowers PGC1a acetylation signal in U2OS cells; AlphaScreen anti-acetyl-lysine; with virally co-expressed GCN5 acetyltransferase; inhibition, % at 15.6 µM; 350,000 tested, 0.17% active; AID 651687;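 active means every replicate shows inhibition of at least 40%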;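 further: 0% = neutral control wells and 100% = positive control wells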
CAL PDZ FP-1: blocks peptide binding to the human CAL PDZ domain; inhibition, % at 24.9 µM; AID 602252; 300,000 tested, 0.92% active; purified CAL PDZ, TMR-peptide fluorescence polarization, 1 h; Q9HD26;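 active means mean inhibition of at least 30% with at least half of replicates also reaching 30%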;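 further: 0% = DMSO neutral control and 100% = excess unlabeled competitor peptide PRC23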
ARNT-TACC3 inh: ARNT/TACC3 interaction disruption. Q9Y6A5. AlphaScreen His-ARNT PAS-B/GST-TACC3 binding, luminescence; TACC3 fragment carries E629A point mutation. inhibition, % at 9.99 µM. 390,000 tested, 0.66% active;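 active means mean inhibition of replicates at least 50% and at least half of replicates each reaching 50%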;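 further: 0% = complete ARNT plus TACC3 wells and 100% = ARNT alone without TACC3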
CFTR F508del cor: correctors of CFTR F508del function in bronchial epithelial cells. CFBE cells, YFP halide quenching; stimulated with forskolin plus potentiator P3; % fluorescence drop versus neutral controls. 350,000 tested, 0.36% active. activity (quench increase), % at 7.58 µM;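 active means mean added fluorescence quench of at least 8% versus neutral control, with both replicates also reaching 8%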;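 further: cells transiently co-express mutant CFTR-F508del with the halide-sensitive YFP; corrector assay measuring rescue of mutant channel to the surface after 24 h compound exposure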
miR122 inh: inhibitors of miR-122 in Huh7 cells | Huh7 miR-122 Renilla luciferase sensor, 48 h; neutral wells = 0, positive control = 100 | activation (reporter increase), % at 12.5 µM | 340,000 tested, 0.3% active | AID 602342;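 active means mean replicate activation score at least 90 and every replicate individually at or above 90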;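 further: higher luciferase means less miR-122 activity so hits act as miR-122 inhibitors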
CAL PDZ FP-2: human CAL PDZ-peptide interaction inhibition; Q9HD26; purified CAL PDZ, TMR-peptide fluorescence polarization, 1 h; inhibition, % at 20 µM; 330,000 tested, 0.02% active; AID 504414;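 active means highest replicate inhibition of at least 40%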;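 further: plate controls were DMSO neutral control wells for no effect and unlabeled competitor peptide control wells for full effect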
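System: tagged CAL PDZ domain. Schedule: 1 h room-temperature incubation prior to read. Signal: fluorescence polarization (mP). Measure: percent inhibition from loss of millipolarization.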
ARNT Alpha ctr: AlphaScreen artifact in ARNT/TACC3 counter-screen | His-ARNT PASB-GST AlphaScreen artifact counter-screen, luminescence | AID 651705 | shares compounds with ARNT-TACC3 inh | AC50, µM (doses to about 68 µM), for inactives: at the top dose activity change, negative = signal decrease | 1,200 tested, 50% active;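 active means every separate test run was called active for a drop in luminescence, with AC50 within twice the top valid dose, actives reach about 71 µM in these data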
Active calls of the source: *; . = not tested or not shown; + = active, no number; ! = repeats disagree; [ ] = dose if it differs, or a comment.

SMILES	PGC1a acetyl inh	CAL PDZ FP-1	ARNT-TACC3 inh	CFTR F508del cor	miR122 inh	CAL PDZ FP-2	ARNT Alpha ctr
CCOC(=O)c1cnc(-n2[nH]c(C)cc2=O)[nH]c1=O	6	2	70*	-2	-1	0	13µM*
CC(C)NC(=O)N(C)C[C@@H]1Oc2ccc(NC(=O)CCCCCC(=O)Nc3ccccc3N)cc2CC(=O)N([C@H](C)CO)C[C@@H]1C	6	.	4	-2	2[16.7 µM]	.	.
C/C(=N/NC(=O)c1ccncc1)c1cc2ccc(O)cc2oc1=O	.	0	57*	-2	.	0	-8%
COc1ccc(CN(C#N)c2nc(C)cc(C)n2)cc1	.	-2	-4	0	-6	-1	.
O=C(C[C@H]1C=C[C@@H](NC(=O)Nc2ccccc2)[C@@H](CO)O1)NCc1ccccn1	5	.	35*	-1	-5[16.7 µM]	.	-8%[42 µM]
CO[C@H]1CN(C)C(=O)c2cc(NS(=O)(=O)c3ccc(F)cc3)ccc2OC[C@H](C)NC[C@@H]1C	-14	.	-6	-1	10[16.7 µM]	.	.
C[C@H](CO)N1C[C@H](C)[C@H](CN(C)Cc2ccc(C(=O)O)cc2)OCCCC[C@H](C)Oc2ccc(NC(=O)Cc3ccccc3)cc2C1=O	-7	.	6	1	3[16.7 µM]	.	.
Cn1nc(C(=O)NCc2ccccn2)c2ccccc2c1=O	11	8	6	.	3	2	.
O=c1cc(N/N=C/c2ccccc2)[nH]c(=O)[nH]1	7	-1	20*	-4	5	-2	1%
CC(=O)NC(CC(=O)N(C)C1CCCCC1)c1ccccc1 (stereo not given)	-9	-2	26	0	6	2	.
O=C(NCCCn1ccnc1)C(=O)NCC(c1ccco1)N1CCN(c2ccc(F)cc2)CC1 (stereo not given)	0	1	59*	-1	.	-1	-15%
COC(=O)c1ccccc1-c1ccc(C(c2c(C)[nH][nH]c2=O)c2c(C)[nH][nH]c2=O)o1	.	-4	60*	.	.	0	-12%
CN(C)CCNc1ccc2ncn3c4ccc(O)cc4c(=O)c1c23	.	-2	58*	21*	.	1	-30%
O=C(c1ccc(NS(=O)(=O)c2cccc(F)c2)cc1)N1CCCC1	.	-5	-24	0	8	-3	.
COCC(=O)N1CC2(CCN(Cc3ccc(Cl)cc3)CC2)c2c([nH]c3cc(OC)ccc23)[C@@H]1CO	-6	.	.	2	.	.	.
CC(=O)Nc1ccc(N2C(=O)c3cccc4c(O)ccc(c34)C2=O)cc1	.	0	-7	5	.	-1	.
C[C@@H]1CN([C@H](C)CO)C(=O)c2cccc(NC(=O)c3cnccn3)c2O[C@H]1CN(C)Cc1ccc(C(=O)Nc2ccccc2N)cc1	0	.	.	-2	.	.	.
CN(C)C(=O)C[C@@H]1C=C[C@H](NC(=O)C2CCOCC2)[C@@H](CO)O1	.	.	.	0	.	.	.
CC1CCCC(C)N1C(=O)COC(=O)c1ccc([N+](=O)[O-])o1 (stereo not given)	-2	0	30*	2	.	1	-17%
CO[C@H]1CC[C@@H]2CCN(C)C(=O)[C@@H](C)[C@H](OC)CN(C)C(=O)c3cccc(C#N)c3OC[C@@H]1O2	16	.	-4	4	.	.	.
O=C(NC(=S)Nc1ccc(S(=O)(=O)N2CCCCC2)cc1)c1cccs1	.	-1	24	-4	.	0	.
O=C(CSC1=NNC(c2ccccn2)S1)Nc1ccccc1 (stereo not given)	1	.	58*	11*	2	-2	6.4µM*
O=C(CSc1ccc(-c2ccccn2)nn1)NCc1ccc(Cl)cc1	-10	-2	53*	5	-4	-3	69µM*
COCCOC(=O)N1C(=O)[C@@]2(c3ccccc31)[C@H](c1ccccc1OCCO)N1[C@H](c3ccccc3)[C@H](c3ccccc3)OC(=O)[C@H]1[C@@H]2C(=O)NC[C@H](O)c1ccccc1	.	.	-8	2	.	.	.
C[C@@H]1CN([C@H](C)CO)S(=O)(=O)c2ccc(-c3cccc(F)c3)cc2O[C@@H]1CN(C)C(=O)C1CC1	-6	.	-2	1	.	.	.
SMILES	PGC1a acetyl inh	CAL PDZ FP-1	ARNT-TACC3 inh	CFTR F508del cor	miR122 inh	CAL PDZ FP-2	ARNT Alpha ctr
O=c1[nH][nH]c(=O)c2nc(Nc3ccccc3)ncc12	-3	-6	69*	1	.	0	-17%
CCC(=O)NC(c1ccc(C)cc1)c1cc(Cl)c2cccnc2c1O (stereo not given)	.	-2	-16	.	.	0	.
CCCN(Cc1ccccc1)C(=S)Nc1ccc(C(C)=O)cc1	3	3	-6	-2	1	0	.
CCC(=NCCc1ccc(OC)c(OC)c1)C1=C(O)CC(C)(C)CC1=O	.	-2	1	1	.	-3	.
COCCNC(=O)C[C@@H]1C[C@H]2c3cc(NC(=O)C4CCOCC4)ccc3O[C@H]2[C@H](CO)O1	6	.	+	0	7[16.7 µM]	.	-7%[38 µM]
CC1(C)Cc2c(sc3nc4n(-c5ccccc5)c(=O)c(CCC(=O)O)nn4c(=O)c23)CO1	6	-3	57*	0	1	1	-8%
COc1ccc(NS(=O)(=O)c2cc(NC(=O)c3ccc(C)o3)ccc2N2CCCCC2)cc1	.	-1	6	.	.	-1	.
Nc1ncnc(Oc2cccc3cccnc23)c1[N+](=O)[O-]	9	.	51*	-4	.	0	-29%
c1ccc(CCNc2nc(-c3ccccn3)nnc2-c2ccccc2)cc1	.	.	.	.	.	.	2.5µM*
COC(=O)C[C@@H]1CC[C@@H](NS(=O)(=O)c2ccc(OC)cc2)[C@H](CO)O1	-4	.	58*	-2	.	.	4%[38 µM]
O=C(NCCCn1ccnc1)C(=O)NCC(c1ccco1)N1CCN(c2ccccc2)CC1 (stereo not given)	-1	0	45*	-1	-4	-2	-13%
CC(C)c1nc2ccc(NC(=O)C3CCCCC3)cc2[nH]1	0	.	-6	.	2	0	.
COc1cc(OC)c2c(-c3ccccc3)cc(=O)oc2c1C(CCN1CCCCC1)c1ccc(N(C)C)cc1 (stereo not given)	20	-1	44*	.	22	1	12µM*
CC(=O)N1[C@@H]2c3ccc(C4=CCCC4)c(=O)n3C[C@H]1[C@H](CO)[C@H]2C(=O)NC1CCCC1	-3	.	.	-2	.	.	.
Cc1cccc(Nc2nc(-c3cccs3)cs2)n1	-6	-3	-3	.	0	0	.
C[C@H]1CN([C@@H](C)CO)C(=O)c2cccc(NC(=O)Nc3ccc(F)cc3)c2O[C@H]1CN(C)S(=O)(=O)c1ccc(F)cc1	-11	.	-12	2	3[16.7 µM]	.	.
O=c1cc(-c2ccc(O)cc2)oc2c(O)c(O)c(O)c(O)c12	2	0	53*	-2	5	1	-35%
CC1(C)CC(=O)C=C(Nc2ccccc2N)C1	-4	.	51*	1	4	0	7%
